pIC50: −log10 of the molar value. Values after ≈ are worked out from the molar mass of the structure shown. Each block holds one compound with its values, some of them ahead of it.
Legend:
Cathepsin K [1] = target: Cathepsin K (Homo sapiens, UniProt P43235); assay: Inhibition of humanized rabbit cathepsin K
Cathepsin B [2] = target: T1, Cathepsin B (Homo sapiens, UniProt P07858); assay: Inhibition of cathepsin B
In short: (§1)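 Purified human cathepsin enzymes, with assay conditions per an earlier report. Read-out is IC50; standard deviations were typically within 35% of the IC50.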

Procathepsin L [3] = target: T2, Procathepsin L (Homo sapiens, UniProt P07711); assay: Inhibition of cathepsin L; in short: as §1
T2 sequence (P07711 whole entry): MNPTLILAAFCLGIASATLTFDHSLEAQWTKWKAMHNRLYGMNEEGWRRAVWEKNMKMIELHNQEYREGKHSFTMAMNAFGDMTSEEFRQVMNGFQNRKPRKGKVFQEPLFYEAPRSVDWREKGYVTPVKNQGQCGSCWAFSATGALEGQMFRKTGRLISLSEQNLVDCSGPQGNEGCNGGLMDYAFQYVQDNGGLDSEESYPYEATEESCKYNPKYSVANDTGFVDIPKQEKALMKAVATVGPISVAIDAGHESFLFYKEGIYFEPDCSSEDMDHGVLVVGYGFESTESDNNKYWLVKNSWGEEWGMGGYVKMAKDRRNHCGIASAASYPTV

Cathepsin S [4] = target: T3, Cathepsin S (Homo sapiens, UniProt P25774); assay: Inhibition of cathepsin S; in short: as §1
T3 sequence (P25774 whole entry): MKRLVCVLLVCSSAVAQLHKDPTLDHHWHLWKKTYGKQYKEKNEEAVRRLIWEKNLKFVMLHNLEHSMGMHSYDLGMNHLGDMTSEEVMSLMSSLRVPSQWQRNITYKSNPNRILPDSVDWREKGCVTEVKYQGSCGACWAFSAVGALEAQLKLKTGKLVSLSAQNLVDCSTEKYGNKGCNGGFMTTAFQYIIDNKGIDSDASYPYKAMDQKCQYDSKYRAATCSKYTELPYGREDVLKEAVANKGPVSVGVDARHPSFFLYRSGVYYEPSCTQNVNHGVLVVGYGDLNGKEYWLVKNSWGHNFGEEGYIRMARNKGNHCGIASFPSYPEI

[5] = Half life in monkey; format: ADME, organism-based, Macaca mulatta; settings: rhesus monkey, in vivo
[6] = Clearance in monkey; format: ADME, organism-based, Macaca mulatta; settings: rhesus monkey, in vivo
Cathepsin K [7] = target: T4, Cathepsin K (Oryctolagus cuniculus, UniProt P43236); assay: Inhibition of rabbit cathepsin K
T4 sequence (P43236 whole entry): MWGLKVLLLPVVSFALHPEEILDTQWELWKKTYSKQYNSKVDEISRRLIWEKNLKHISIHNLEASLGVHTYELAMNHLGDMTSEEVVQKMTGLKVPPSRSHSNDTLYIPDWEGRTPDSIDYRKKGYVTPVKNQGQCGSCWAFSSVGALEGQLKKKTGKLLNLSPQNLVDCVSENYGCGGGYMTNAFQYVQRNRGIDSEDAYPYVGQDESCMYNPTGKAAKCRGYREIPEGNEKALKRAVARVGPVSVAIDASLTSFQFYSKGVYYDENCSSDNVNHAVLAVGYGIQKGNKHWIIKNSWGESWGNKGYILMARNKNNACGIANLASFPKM

Osteoclast = assay: Inhibition of bone resorption in rabbit osteoclast; settings: Oryctolagus cuniculus
Fibroblast = assay: Accumulation of intracellular type I collagen in human dermal fibroblast upto 10 uM; format: functional
In short: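 Primary human dermal fibroblasts were grown in 3-D collagen gel, with inhibitors present for the final 3 days at concentrations up to 10 µM. Cells were freed from the gel with collagenase, fixed and permeabilized. Intracellular type I collagen was stained with an anti-type I collagen mAb plus a FITC-labelled secondary antibody and quantified by flow cytometry.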

Cathepsin F = target: T5, Cathepsin F (Homo sapiens, UniProt Q9UBX1); assay: Inhibition of cathepsin F; in short: as §1
T5 sequence (Q9UBX1 whole entry): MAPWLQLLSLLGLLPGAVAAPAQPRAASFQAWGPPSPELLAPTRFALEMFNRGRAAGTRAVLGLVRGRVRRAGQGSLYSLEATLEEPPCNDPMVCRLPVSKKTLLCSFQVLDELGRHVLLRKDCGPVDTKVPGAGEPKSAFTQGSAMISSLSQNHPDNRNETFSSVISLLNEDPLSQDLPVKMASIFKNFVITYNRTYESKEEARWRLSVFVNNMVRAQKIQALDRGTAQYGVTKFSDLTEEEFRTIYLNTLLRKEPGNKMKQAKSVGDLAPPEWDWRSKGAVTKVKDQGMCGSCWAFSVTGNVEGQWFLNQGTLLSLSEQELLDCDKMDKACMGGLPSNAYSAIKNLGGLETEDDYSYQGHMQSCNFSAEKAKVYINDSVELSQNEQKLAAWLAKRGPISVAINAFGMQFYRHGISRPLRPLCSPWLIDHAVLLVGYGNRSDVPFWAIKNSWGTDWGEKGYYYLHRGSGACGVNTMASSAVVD

Cathepsin L2 = target: T6, Cathepsin L2 (Homo sapiens, UniProt O60911); assay: Inhibition of cathepsin V; in short: as §1
T6 sequence (O60911 whole entry): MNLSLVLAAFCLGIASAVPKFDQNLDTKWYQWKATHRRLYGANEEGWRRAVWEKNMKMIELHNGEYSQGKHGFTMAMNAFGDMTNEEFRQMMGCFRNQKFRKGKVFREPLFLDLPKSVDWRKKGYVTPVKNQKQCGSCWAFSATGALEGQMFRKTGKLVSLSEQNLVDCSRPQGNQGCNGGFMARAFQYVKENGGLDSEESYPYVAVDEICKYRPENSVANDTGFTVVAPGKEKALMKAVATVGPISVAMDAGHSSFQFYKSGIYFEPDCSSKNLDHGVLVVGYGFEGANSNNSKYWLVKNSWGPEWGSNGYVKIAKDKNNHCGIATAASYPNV

Dipeptidyl peptidase 1 = Dipeptidyl peptidase 1 (Homo sapiens, UniProt P53634); assay: Inhibition of cathepsin C; in short: as §1
Chain of Dipeptidyl peptidase 1 (P53634 25-134 limits assumed): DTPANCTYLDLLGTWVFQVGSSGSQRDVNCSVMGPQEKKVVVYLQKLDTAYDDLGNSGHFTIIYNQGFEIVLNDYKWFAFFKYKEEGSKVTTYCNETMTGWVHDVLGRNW
Chain of Dipeptidyl peptidase 1 (P53634 231-394 limits assumed): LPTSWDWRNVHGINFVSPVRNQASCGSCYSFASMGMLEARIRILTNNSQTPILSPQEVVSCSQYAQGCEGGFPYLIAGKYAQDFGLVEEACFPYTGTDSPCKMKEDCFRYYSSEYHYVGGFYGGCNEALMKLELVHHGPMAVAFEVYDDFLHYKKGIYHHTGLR
Chain of Dipeptidyl peptidase 1 (P53634 395-463 limits assumed): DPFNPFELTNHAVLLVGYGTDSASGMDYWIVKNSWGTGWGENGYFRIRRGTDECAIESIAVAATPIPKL

Pro-cathepsin H = target: T7, Pro-cathepsin H (Homo sapiens, UniProt P09668); assay: Inhibition of cathepsin H; in short: as §1
T7 sequence (P09668 whole entry): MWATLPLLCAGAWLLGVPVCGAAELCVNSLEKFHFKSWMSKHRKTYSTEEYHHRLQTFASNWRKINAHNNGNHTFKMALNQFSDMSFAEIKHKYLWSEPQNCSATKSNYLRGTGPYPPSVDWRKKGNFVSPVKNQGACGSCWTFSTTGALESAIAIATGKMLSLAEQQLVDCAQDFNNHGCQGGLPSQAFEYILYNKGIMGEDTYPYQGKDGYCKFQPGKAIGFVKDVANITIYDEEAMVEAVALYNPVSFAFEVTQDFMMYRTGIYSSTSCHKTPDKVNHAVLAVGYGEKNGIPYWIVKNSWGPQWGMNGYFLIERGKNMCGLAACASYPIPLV

Cathepsin Z = Cathepsin Z (Homo sapiens, UniProt Q9UBR2); assay: Inhibition of cathepsin Z
Chain of Cathepsin Z (Q9UBR2 whole entry): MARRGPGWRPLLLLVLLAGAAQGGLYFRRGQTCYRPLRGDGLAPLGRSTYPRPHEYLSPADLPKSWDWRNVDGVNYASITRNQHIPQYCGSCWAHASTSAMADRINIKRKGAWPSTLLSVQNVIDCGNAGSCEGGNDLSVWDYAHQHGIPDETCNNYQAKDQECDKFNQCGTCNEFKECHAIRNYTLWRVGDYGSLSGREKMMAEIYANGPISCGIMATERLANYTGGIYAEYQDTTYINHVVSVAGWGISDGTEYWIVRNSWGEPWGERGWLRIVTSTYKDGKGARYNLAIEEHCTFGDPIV

Cathepsin K [8] = target: T8, Cathepsin K (Homo sapiens, UniProt P43235); assay: Inhibition of human cathepsin K
T8 sequence (P43235 whole entry): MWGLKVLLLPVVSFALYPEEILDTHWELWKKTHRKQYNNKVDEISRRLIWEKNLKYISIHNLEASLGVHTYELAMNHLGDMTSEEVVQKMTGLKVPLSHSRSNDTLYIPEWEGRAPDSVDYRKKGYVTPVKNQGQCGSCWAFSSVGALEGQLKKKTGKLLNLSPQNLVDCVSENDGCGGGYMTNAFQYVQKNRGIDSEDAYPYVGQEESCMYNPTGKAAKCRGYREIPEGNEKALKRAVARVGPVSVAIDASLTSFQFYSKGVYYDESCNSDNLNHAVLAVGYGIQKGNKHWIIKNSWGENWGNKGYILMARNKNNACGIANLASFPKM

Cathepsin B [9] = target: T1, Cathepsin B; assay: Inhibition of cathepsin B in human HepG2 cells; format: cell-based
In short: (§2)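 Whole-cell enzyme occupancy assays run as previously described: human HepG2 cells for cathepsin B and L, and Ramos cells for cathepsin S. Read-out is IC50.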

Procathepsin L [10] = target: T2, Procathepsin L; assay: Inhibition of cathepsin L in human HepG2 cells; format: cell-based
Cathepsin S [11] = target: T3, Cathepsin S; assay: Inhibition of cathepsin S in human ramos cells; format: cell-based; in short: as §2
[12] = Metabolic stability in rhesus monkey hepatocyte at 20 uM after 2 hrs assessed as recovery of parent compound; format: ADME, cell-based, Macaca mulatta; settings: hepatocytes, read-out: Stability
[13] = Metabolic stability in human hepatocyte at 20 uM after 2 hrs assessed as recovery of parent compound; format: ADME, cell-based; settings: hepatocytes, read-out: Stability
[14] = Metabolic stability in dog hepatocyte at 20 uM after 2 hrs assessed as recovery of parent compound; format: ADME, cell-based, Canis lupus familiaris; settings: hepatocytes, read-out: Stability
[15] = Oral bioavailability in rat at 10 mg/kg; format: ADME, organism-based; settings: in vivo
[16] = Clearance in rat at 10 mg/kg, po; format: ADME, organism-based; set-up: dose 10 mg/kg, route oral; settings: in vivo
[17] = Half life in rat at 10 mg/kg, po; format: ADME, organism-based; set-up: dose 10 mg/kg, route oral; settings: in vivo
Rattus norvegicus = assay: Volume of distribution at steady state in rat at 10 mg/kg, po; format: ADME, organism-based; set-up: dose 10 mg/kg, route oral; settings: in vivo
[18] = Oral bioavailability in dog at 5 mg/kg; format: ADME, organism-based, Canis lupus familiaris; settings: in vivo
[19] = Clearance in dog at 5 mg/kg, po; format: ADME, organism-based, Canis lupus familiaris; set-up: dose 5 mg/kg, route oral; settings: in vivo
[20] = Half life in dog at 5 mg/kg, po; format: ADME, organism-based, Canis lupus familiaris; set-up: dose 5 mg/kg, route oral; settings: in vivo
Canis familiaris = assay: Volume of distribution at steady state in dog at 5 mg/kg, po; format: ADME, organism-based, Canis lupus familiaris; set-up: dose 5 mg/kg, route oral; settings: in vivo
[21] = Oral bioavailability in rhesus monkey at 5 mg/kg; format: ADME, organism-based, Macaca mulatta; settings: in vivo
[22] = Clearance in rhesus monkey at 5 mg/kg, po; format: ADME, organism-based, Macaca mulatta; set-up: dose 5 mg/kg, route oral; settings: in vivo
[23] = Half life in rhesus monkey at 5 mg/kg, po; format: ADME, organism-based, Macaca mulatta; set-up: dose 5 mg/kg, route oral; settings: in vivo
Rhesus monkey = assay: Volume of distribution at steady state in rhesus monkey at 5 mg/kg, po; format: ADME, organism-based, Macaca mulatta; set-up: dose 5 mg/kg, route oral; settings: in vivo
[24] = Inhibition of antigen presenting mouse B cells; format: functional, cell-based
Splenocyte = assay: Inhibition of MHC 2 invariant chain iip10 in mouse splenocytes; format: functional, cell-based

- pIC50 (Cathepsin K [1]): 8.92
- pIC50 (Cathepsin B [2]): < 5.00
- pIC50 (Procathepsin L [3]): 5.47
- pIC50 (Cathepsin S [4]): 5.65
Compound: CC(C)C[C@H](N[C@@H](c1ccc(-c2ccc(S(C)(=O)=O)cc2)cc1)C(F)(F)F)C(=O)N[C@@H](C)C#N

- pIC50 (Cathepsin K [1]): 8.29
- pIC50 (Cathepsin B [2]): < 5.00
- pIC50 (Procathepsin L [3]): 5.53
- pIC50 (Cathepsin S [4]): 5.55
Compound: CC(C)C[C@H](N[C@@H](c1ccc(-c2ccc(S(C)(=O)=O)cc2)cc1)C(F)(F)F)C(=O)N[C@@H](C#N)Cc1ccccc1

- pIC50 (Cathepsin K [1]): 9.22
- pIC50 (Cathepsin B [2]): 6.02
- pIC50 (Procathepsin L [3]): 7.17
- pIC50 (Cathepsin S [4]): 7.42
Compound: CC(C)C[C@H](N[C@@H](c1ccc(-c2ccc(S(C)(=O)=O)cc2)cc1)C(F)(F)F)C(=O)N[C@H](C#N)Cc1ccccc1

- pIC50 (Cathepsin K [1]): 8.40
- pIC50 (Cathepsin B [2]): < 5.00
- pIC50 (Procathepsin L [3]): < 5.00
- pIC50 (Cathepsin S [4]): 5.60
Compound: CC(C)C[C@H](N[C@@H](c1ccc(-c2ccc(S(C)(=O)=O)cc2)cc1)C(F)(F)F)C(=O)NC(C)(C)C#N

- half-life [5]: 2 h
- clearance [6]: 7.5 mL/min/kg
- pIC50 (Cathepsin K [1]): 9.70
- pIC50 (Cathepsin K [7]): 9.10
- pIC50 (Osteoclast): 7.89
Compound: CC(C)C[C@H](N[C@@H](c1ccc(-c2ccc(S(C)(=O)=O)cc2)cc1)C(F)(F)F)C(=O)NCC#N

- pIC50 (Cathepsin K [1]): 9.22
- pIC50 (Cathepsin B [2]): 5.46
- pIC50 (Procathepsin L [3]): 6.18
- pIC50 (Cathepsin S [4]): 6.66
Compound: CC(C)C[C@H](N[C@@H](c1ccc(-c2ccc(S(C)(=O)=O)cc2)cc1)C(F)(F)F)C(=O)NC(C#N)c1ccccc1 (mixture of isomers)

Compound: CCCN1CCN(c2ccc(C(=O)NC3(C(=O)NCC#N)CCCCC3)cc2)CC1 [BALICATIB]
- Activity (Fibroblast): 3

- pIC50 (Cathepsin K [1]): 9.70
- pIC50 (Cathepsin B [2]): 5.99
- pIC50 (Procathepsin L [3]): 5.52
- pIC50 (Cathepsin S [4]): 7.22
- pIC50 (Cathepsin F): 6.10
- pIC50 (Cathepsin L2): 6.12
- pIC50 (Dipeptidyl peptidase 1): < 5.00
- pIC50 (Pro-cathepsin H): < 5.00
- pIC50 (Cathepsin Z): < 5.00
- pIC50 (Cathepsin K [8]): 9.70
- pIC50 (Cathepsin K [7]): 9.00
- pIC50 (Osteoclast): 7.64
- pIC50 (Cathepsin B [9]): 5.98
- pIC50 (Procathepsin L [10]): 5.31
- pIC50 (Cathepsin S [11]): 7.35
- remaining at 2 h, 20 µM [12]: 98%
- remaining at 2 h, 20 µM [13]: > 99%
- remaining at 2 h, 20 µM [14]: > 99%
- bioavailability [15]: 8%
- CL/F [16]: 2 mL/min/kg
- half-life [17]: 6 h
- Vdss (Rattus norvegicus): 1.1 L/kg
- bioavailability [18]: 6%
- CL/F [19]: 0.13 mL/min/kg
- half-life [20]: 57 h
- Vdss (Canis familiaris): 0.6 L/kg
- bioavailability [21]: 7%
- CL/F [22]: 6.1 mL/min/kg
- half-life [23]: 18 h
- Vdss (Rhesus monkey): 1.6 L/kg
- pIC50 [24]: 5.82
- MIC (Splenocyte): 1 µM (≈ 0.526 µg/mL)
Compound: CC(C)(F)C[C@H](N[C@@H](c1ccc(-c2ccc(S(C)(=O)=O)cc2)cc1)C(F)(F)F)C(=O)NC1(C#N)CC1 [ODANACATIB]

- pIC50 (Osteoclast): 7.82
- pIC50 (Cathepsin B [9]): 7.85
- pIC50 (Cathepsin S [11]): 8.10
Compound: CC(C)C[C@H](NC(=O)c1cc2ccccc2o1)C(=O)N[C@H]1CC[C@@H](C)N(S(=O)(=O)c2ccccn2)CC1=O [RELACATIB]
